# An excerpt weighted towards active compounds, which were near 2.3% of everything screened.
# TRPC4 potent: positive allosteric modulators of TRPC4, primary screen, cell-based, mouse TRPC4beta, HEK293 mu-opioid, Fluo-4 calcium. actives 0.42% (n = 310,000). DAMGO EC20, Fluo-4 Ca2+ flux; stronger effect = higher value. AID 2227, 2009. Short transient receptor potential channel 4 (Mus musculus), Q9QUQ5. B-score at 10 µM;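 active = B-score of calcium response area above 5 SD of library B-scores, with initial fluorescence ratio within 5 SD of library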;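 note: B-score of integrated fluorescence ratio over time as area under calcium response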
# TRPC6 activator: mouse TRPC6 channel activators, primary screen, cell-based, HEK293, membrane potential dye; Short transient receptor potential channel 6 (Mus musculus), Q61143; HEK293-TRPC6 membrane potential dye fluorescence; stronger effect = higher value; B-score at 10 µM; actives 0.13% (n = 310,000);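 active = B-score of the integrated fluorescence ratio above library mean plus 3 SD, and starting fluorescence ratio within library mean plus 5 SD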;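 note: higher score means more depolarization so channel activation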
# Target sequence (Q61143 whole entry, looked up): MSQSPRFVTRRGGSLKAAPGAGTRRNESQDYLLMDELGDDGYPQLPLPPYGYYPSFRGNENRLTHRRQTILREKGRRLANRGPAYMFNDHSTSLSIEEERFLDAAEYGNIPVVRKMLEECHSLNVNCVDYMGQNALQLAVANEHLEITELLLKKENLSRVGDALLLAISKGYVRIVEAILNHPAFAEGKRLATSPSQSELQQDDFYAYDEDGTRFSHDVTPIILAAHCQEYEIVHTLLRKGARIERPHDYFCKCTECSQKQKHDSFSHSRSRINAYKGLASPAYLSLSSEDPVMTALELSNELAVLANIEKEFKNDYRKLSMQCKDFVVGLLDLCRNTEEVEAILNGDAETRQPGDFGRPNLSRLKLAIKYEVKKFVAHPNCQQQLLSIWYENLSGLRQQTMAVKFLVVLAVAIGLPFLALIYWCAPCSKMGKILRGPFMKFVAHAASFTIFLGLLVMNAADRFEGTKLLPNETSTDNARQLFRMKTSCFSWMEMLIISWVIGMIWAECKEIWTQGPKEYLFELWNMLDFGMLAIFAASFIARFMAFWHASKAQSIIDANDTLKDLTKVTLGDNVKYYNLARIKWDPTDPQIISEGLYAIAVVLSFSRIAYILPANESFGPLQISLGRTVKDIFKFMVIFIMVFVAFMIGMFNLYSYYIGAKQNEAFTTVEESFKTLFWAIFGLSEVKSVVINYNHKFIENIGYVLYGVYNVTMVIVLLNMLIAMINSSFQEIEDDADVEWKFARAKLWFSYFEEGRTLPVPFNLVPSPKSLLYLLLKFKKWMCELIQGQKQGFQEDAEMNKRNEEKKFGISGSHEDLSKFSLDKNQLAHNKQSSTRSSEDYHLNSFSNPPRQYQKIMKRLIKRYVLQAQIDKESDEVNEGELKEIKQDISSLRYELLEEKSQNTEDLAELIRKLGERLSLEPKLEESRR
# TRPC4 inh: inhibitors of mouse TRPC4 channel, primary screen, Fluo4 calcium, HEK293 TRPC4beta/mu-opioid cells. actives 0.39% (n = 300,000). B-score at 10 µM. DAMGO-evoked Fluo4 calcium flux; stronger effect = lower value. AID 2247, 2010;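 active = B-score over 3 SD under the library average, no early fluorescence shift, positive overall ratio signal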
#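 Assay system: Stable TRPC4beta/mu-opioid receptor HEK293 cells | Reagent: DAMGO in two steps, submaximal then maximal | Compound dosing: Single concentration per test compound | Signal: Fluo4 Ca2+ flux fluorescence | Evaluation: Per-well B score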
# TRPC4 agonist: activators of mouse TRPC4 channel, primary screen, Fluo4 calcium, HEK293 TRPC4beta/mu-opioid cells; actives 0.49% (n = 310,000); B-score at 10 µM; AID 2237, 2010; Fluo4 calcium fluorescence; stronger effect = higher value;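 active = B-score above 5 SD of library B-scores, and initial fluorescence ratio not above library mean plus 5 SD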;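 note: positive B-score marks a calcium rise read as TRPC4 activation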
#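 Material: TRPC4beta and mu-opioid receptor HEK293 stable cells | Incubation: 45 min room-temperature Fluo4 loading, 110 s read | Detection: Kinetic Fluo4 calcium fluorescence | Measure: Integrated baseline-normalised fluorescence ratio, converted to per-well B score | Benchmarks: Low control buffer alone, high control maximal DAMGO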
# TRPC6 inh: mouse TRPC6 channel inhibitors, primary screen, cell-based, HEK293, membrane potential dye. B-score at 10 µM. ACh-evoked depolarization; stronger effect = lower value. actives 1.1% (n = 310,000). AID 2553, 2010. Short transient receptor potential channel 6 (Mus musculus), Q61143;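 active = B-score under library mean minus 3 SD, initial fluorescence not abnormally high, positive integrated signal ratio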;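 note: B-score derived from integrated fluorescence ratio over the kinetic read; more negative B-score means stronger inhibition of depolarization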
# TRPC4 sel inh 2: second check of whether TRPC6 inhibitors also affect mouse TRPC4. shares compounds with TRPC6 inh. HEK293 TRPC4/MOR, membrane potential dye fluorescence; channel activated by saturating DAMGO dose. inhibition, % at 10 µM. actives 42% (n = 920). AID 2776;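 active = compounds whose fluorescence signal differed from control wells by over 3 SD, either direction, in both duplicate plates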
# TRPC4 spec: mouse TRPC4 modulation by TRPC6 hits, confirmation, selectivity assay for TRPC6 inhibitor project, cell-based, HEK293 TRPC4/mu-opioid, membrane potential dye | shares compounds with TRPC6 inh | activity change, negative = inhibition, % at 10 µM | actives 61% (n = 920) | membrane potential fluorescence;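 active = rise or fall in signal beyond 3 SD of buffer-only wells in both replicate plates, either sign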;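 note: integrated kinetic ratio of fluorescence range over baseline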
# HEK293 MPD ctr 2-1: nonspecific membrane potential effects, parental HEK293, confirmation, counter-screen for TRPC6 inhibitor project, cell-based, second counter screen; shares compounds with TRPC6 inh; parental HEK293 membrane potential dye fluorescence; maximal acetylcholine challenge after compound addition; signal change vs control, % at 10 µM; actives 31% (n = 920); AID 2779, 2010;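 active = membrane potential signal moving either way by over 3 SD of the maximum-effect control, in both duplicate plates, meaning non-specific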
# HEK293 MPD ctr-1: membrane potential modulation in parental HEK293, confirmation, counter-screen for TRPC6 inhibitor project, cell-based | shares compounds with TRPC6 inh | parental HEK293 membrane potential dye fluorescence | membrane potential signal change, % at 10 µM | actives 60% (n = 920);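 active = membrane potential signal shifting up or down by more than 3 SD of buffer-only wells, on both duplicate plates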
# HEK293 MPD ctr-2: parental HEK293 membrane potential modulation, confirmation, counter-screen for TRPC6 modulator project, cell-based. shares compounds with TRPC6 inh. membrane potential dye fluorescence. membrane potential signal change, % at 10 µM. actives 51% (n = 2,400);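 active = membrane potential signal moves up or down beyond 5 SD from buffer-only wells, on both duplicate plates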
# HEK293 MPD ctr 2-2: second check of TRPC6 modulator effects in parental HEK293 cells | membrane potential dye fluorescence; after compound, maximal acetylcholine stimulation | shares compounds with TRPC6 inh | inhibition, % at 10 µM | actives 14% (n = 2,400);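 active = membrane potential signal drops by more than 5 SD from the mean control signal, in both duplicate plates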;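 note: plate controls were acetylcholine ECmax control wells for no effect and buffer only wells for full effect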
# TRPC4/MOR mod: TRPC4 modulation by TRPC6 hit compounds, confirmation, selectivity assay for TRPC6 modulator project, cell-based, HEK293 TRPC4/mu-opioid, membrane potential dye, mouse | percent change from control (negative = decrease, positive = increase), % at 10 µM | actives 69% (n = 2,400) | membrane potential fluorescence | shares compounds with TRPC6 inh;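 active = membrane potential signal moved up or down beyond 5 SD of buffer control wells, in both duplicate plates, actives on both sides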;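 note: plate controls were assay buffer wells for no effect and DAMGO maximal-effect wells for full effect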
# TRPC4 ctr inh 2: second check of whether TRPC6 modulators also affect mouse TRPC4 | HEK293 TRPC4/mu-opioid, membrane potential dye fluorescence; stimulated with maximal-effect DAMGO | shares compounds with TRPC6 inh | inhibition, % at 10 µM | actives 55% (n = 2,400) | AID 488928;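 active = drop in membrane potential signal beyond 5 SD of the control wells in both duplicate plates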;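 note: TRPC4 counter screen for TRPC6 hits run under conditions tuned for TRPC6 not TRPC4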
# TRPC6 block conf: mouse TRPC6 channel inhibitors, confirmation, HEK293 cells, membrane potential dye, duplicate | inhibition, % at 10 µM | actives 43% (n = 3,300) | shares compounds with TRPC6 inh | ACh-evoked depolarization | AID 488960, 2010;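 active = fluorescence ratio falls more than 5 SD below the full-stimulation control mean, in both duplicate runs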;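 note: integrated fluorescence ratio of peak minus minimum over baseline after agonist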
# TRPC6 act conf: mouse TRPC6 channel activators, confirmation, HEK293 cells, membrane potential dye, duplicate. activation, % at 10 µM. shares compounds with TRPC6 inh. HEK293-TRPC6 membrane potential dye fluorescence, FDSS. actives 11% (n = 2,800);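 active = ratio signal rise beyond 5 SD above unstimulated control wells' mean, seen in both duplicate runs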;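 note: plate controls were buffer EC0 wells for no effect and acetylcholine ECmax response for full effect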
# Active calls of the source: *; i = inactive; / = no result shown.
SMILES,TRPC4 potent,TRPC6 activator,TRPC4 inh,TRPC4 agonist,TRPC6 inh,HEK293 MPD ctr-2,HEK293 MPD ctr 2-2,TRPC4/MOR mod,TRPC4 ctr inh 2,TRPC6 block conf,others
COc1ccc(OC(=O)COc2cc(C)ccc2C)cc1,i,i,i,i,i,/,/,/,/,/,
CCOc1cccc2sc(N(CCCN(C)C)C(=O)c3ccc(S(=O)(=O)N4CCCCCC4)cc3)nc12,i,i,i,i,i,/,/,/,/,/,
Cc1nnc(Nc2ccc3c(c2)ncn3C)c2ccccc12,i,i,i,i,-9.5*,/,/,/,/,56%*,TRPC4 sel inh 2=i;TRPC4 spec=-24%*;HEK293 MPD ctr 2-1=-7.0%*;HEK293 MPD ctr-1=-324%*;TRPC6 act conf=i
CCOC(=O)c1c(C)n(C)c2ccc(OCC(O)CN3CCN(C)CC3)cc12 (stereo not given),i,i,i,i,i,/,/,/,/,/,
CC(C)[C@H](NC(=O)OCc1ccccc1)C(=O)OCC(=O)Nc1ccc(N2CCOCC2)cc1,i,i,i,i,i,/,/,/,/,/,
CN1CCc2c(sc3c2c(=O)n(-c2cccc(Cl)c2)c2nncn32)C1,i,i,i,i,-5.5*,i,i,7.0%*,i,i,TRPC6 act conf=i
CCN(CC)CCNC(=O)c1nn(-c2ccc(C)cc2)c(=O)c2c1c1ccccc1n2C,i,i,i,i,-8.9*,/,/,/,/,64%*,TRPC4 sel inh 2=56%*;TRPC4 spec=-15%*;HEK293 MPD ctr 2-1=i;HEK293 MPD ctr-1=-187%*;TRPC6 act conf=i
COc1cccc(NC(=O)CN(C)C(=O)c2ccc(OCc3ccccc3)c(OC)c2)c1,i,i,i,i,i,/,/,/,/,/,
c1ccc(CNc2c3ccccc3nc3ccccc23)cc1,i,i,-7*,i,-7.8*,/,/,/,/,i,TRPC4 sel inh 2=60%*;TRPC4 spec=-23%*;HEK293 MPD ctr 2-1=45%*;HEK293 MPD ctr-1=-450%*;TRPC6 act conf=i
Nc1c(Cl)ncnc1NCC(O)CO (stereo not given),i,i,i,i,i,/,/,/,/,/,
CCOC(=O)c1c(NC(=O)C(C)N2CCN(S(=O)(=O)c3cccs3)CC2)sc2c1CCC(C)C2 (stereo not given),i,i,i,i,i,/,/,/,/,/,
COC(=O)CCC(=O)OC1(C)C(=O)C=C2C=C(C3CC3)N(CCc3ccccn3)C=C2C1=O (stereo not given),i,i,i,i,i,/,/,/,/,/,
Cc1cccc(OCc2nnc(SCc3cc(=O)n4cc(Br)ccc4n3)o2)c1,i,i,i,i,-8*,/,/,/,/,i,TRPC4 sel inh 2=i;TRPC4 spec=0.1%*;HEK293 MPD ctr 2-1=i;HEK293 MPD ctr-1=0.6%*;TRPC6 act conf=i
Cc1cc(C)nc(NC(=NCCc2c[nH]c3ccccc23)NC(=O)Nc2ccc(Cl)cc2)n1,i,i,i,i,i,/,/,/,/,/,
CCCCCCn1c(=O)[nH]c2c(c1=O)CCC2,i,i,i,i,i,/,/,/,/,/,
COc1ccc(NC(=O)Cc2nnc(SCC(=O)NC3=NCCS3)n2C)cc1,i,i,i,i,i,/,/,/,/,/,
Cc1[nH]c2ccccc2c1/C=N/NC(=O)c1cccc([N+](=O)[O-])c1,i,i,i,i,i,/,/,/,/,/,
CC1CCCN(C(=O)COc2ccc(-c3ccccc3)cc2)C1 (stereo not given),i,i,i,i,-6*,i,i,10%*,i,i,
CCC(C)(C)c1ccc(OCCCC[n+]2ccc(C)cc2)c(C(C)(C)CC)c1,i,i,i,i,-6.2*,i,i,-14%*,i,i,TRPC6 act conf=i
Cc1cc(C)nc(Nc2nc(=O)c3ccccc3s2)n1,55*,i,i,i,i,/,/,/,/,/,
CCCn1ncc(CN2CCCC(C(=O)c3cccc(OC(C)C)c3)C2)c1C (stereo not given),i,i,i,i,-5.3*,118%*,i,24%*,40%*,50%*,
CCc1ccc(-c2cc(C)no2)cc1S(=O)(=O)N1CCN(C(=O)c2ccco2)CC1,i,i,i,i,i,/,/,/,/,/,
CN1CCN(c2ccc(CNS(=O)(=O)c3ccccc3)cc2)CC1,i,i,i,i,i,/,/,/,/,/,
COc1ccccc1-c1cc(C(=O)N/N=C\c2cn(C)nc2C)c2ccccc2n1,i,i,i,i,-5.9*,i,i,i,i,44%*,
NCCSc1c(-c2ccccc2)[nH]c2ccccc12,i,i,i,i,-5.3*,i,i,i,57%*,52%*,TRPC6 act conf=i

# Assay outcomes from PubChem.
